Source: ChEMBL document CHEMBL3085726, “Tumor-targeting with novel non-benzoyl 6-substituted straight chain pyrrolo[2,3-d]pyrimidine antifolates via cellular uptake by folate receptor α and inhibition of de novo purine nucleotide biosynthesis” (J Med Chem, 2013)
The source made the active and inactive calls. The rule behind the calls is not given here.

How the values were obtained:
KB [1] = test: Growth inhibition of human KB cells expressing human RFC/FRalpha/PCFT after 96 hrs by CellTiter-blue assay in presence of folic acid; format: functional, cell-based
KB [2] = test: Growth inhibition of human KB cells expressing human RFC/FRalpha/PCFT after 96 hrs by CellTiter-blue assay; format: functional, cell-based
[3] = Growth inhibition of Chinese hamster R2(VC) cells after 96 hrs by CellTiter-blue assay; conditions: Cricetulus griseus
R2 = test: Growth inhibition of Chinese hamster R2 cells expressing human PCFT4 after 96 hrs by CellTiter-blue assay; format: functional, cell-based, Cricetulus griseus; conditions: R2, 96 h
[4] = Growth inhibition of Chinese hamster RT16 cells after 96 hrs by CellTiter-blue assay in presence of folic acid; format: functional, cell-based; conditions: Cricetulus griseus, RT16, 96 h
Procedure, shortened: (§1)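 RT16 cells were first kept 3 days in folate-free RPMI. Cells were exposed to a drug concentration range with or without 200 nM folic acid to block FR uptake. After 96 h, CellTiter-blue fluorescence was read.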

[5] = Growth inhibition of Chinese hamster RT16 cells after 96 hrs by CellTiter-blue assay; format: functional, cell-based; conditions: Cricetulus griseus, RT16, 96 h; procedure, shortened: as §1
[6] = Growth inhibition of Chinese hamster MTXRII-OuaR2-4 cells after 96 hrs by CellTiter-blue assay; conditions: Cricetulus griseus
[7] = Growth inhibition of Chinese hamster PC43-10 cells after 96 hrs by CellTiter-blue assay; format: functional, cell-based; conditions: Cricetulus griseus, PC43-10, 96 h
[8] = biological target: Folate receptor beta (Homo sapiens) (UniProt P14207); test: Displacement of [3H]-folic acid from human folate receptor-beta expressed in Chinese hamster D4 cells after 15 mins; format: cell-based
Folate receptor beta (Homo sapiens), sequence (P14207 17-230 limits assumed): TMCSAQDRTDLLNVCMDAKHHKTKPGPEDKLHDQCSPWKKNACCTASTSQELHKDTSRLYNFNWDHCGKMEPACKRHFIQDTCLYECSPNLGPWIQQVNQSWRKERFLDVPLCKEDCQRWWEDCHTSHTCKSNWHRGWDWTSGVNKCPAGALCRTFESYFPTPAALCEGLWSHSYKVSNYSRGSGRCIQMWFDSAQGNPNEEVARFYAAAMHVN
Procedure, shortened: (§2)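 Cells (~1.6x10^6) rinsed with DPBS, then acidic buffer (10 mM sodium acetate, 150 mM NaCl, pH 3.5) to strip bound folate. Washed with ice-cold HEPES-buffered saline, pH 7.4. Incubated 15 min at 0°C with [3H]folic acid (50 nM, 0.5 Ci/mmol) plus a range of unlabeled ligand concentrations. Bound label normalized to protein (pmol/mg). […] Triplicate.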

[9] = biological target: Folate receptor alpha (Homo sapiens) (UniProt P15328); test: Displacement of [3H]-folic acid from human folate receptor-alpha expressed in Chinese hamster RT16 cells after 15 mins; format: cell-based; procedure, shortened: as §2
Folate receptor alpha (Homo sapiens), sequence (P15328 25-234 limits assumed): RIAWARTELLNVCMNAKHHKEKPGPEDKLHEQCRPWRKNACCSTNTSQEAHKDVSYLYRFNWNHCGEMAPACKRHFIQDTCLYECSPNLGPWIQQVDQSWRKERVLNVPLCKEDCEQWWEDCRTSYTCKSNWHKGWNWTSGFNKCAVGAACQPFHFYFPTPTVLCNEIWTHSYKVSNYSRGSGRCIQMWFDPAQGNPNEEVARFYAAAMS

[10] = biological target: Thymidylate synthase (Homo sapiens) (UniProt P04818); test: Inhibition of recombinant TS (unknown origin)
Thymidylate synthase (Homo sapiens), sequence (P04818 2-313 limits assumed): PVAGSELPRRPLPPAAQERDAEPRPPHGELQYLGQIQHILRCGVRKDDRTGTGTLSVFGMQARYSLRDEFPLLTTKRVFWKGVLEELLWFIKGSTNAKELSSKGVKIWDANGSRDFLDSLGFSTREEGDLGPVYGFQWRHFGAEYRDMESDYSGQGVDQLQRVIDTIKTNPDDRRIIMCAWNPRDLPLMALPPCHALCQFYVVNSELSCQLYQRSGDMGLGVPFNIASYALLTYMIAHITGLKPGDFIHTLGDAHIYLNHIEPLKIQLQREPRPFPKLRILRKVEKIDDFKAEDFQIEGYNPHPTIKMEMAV

[11] = biological target: T1, Dihydrofolate reductase (Homo sapiens) (UniProt P00374); test: Inhibition of recombinant DHFR (unknown origin)
T1 sequence (whole entry): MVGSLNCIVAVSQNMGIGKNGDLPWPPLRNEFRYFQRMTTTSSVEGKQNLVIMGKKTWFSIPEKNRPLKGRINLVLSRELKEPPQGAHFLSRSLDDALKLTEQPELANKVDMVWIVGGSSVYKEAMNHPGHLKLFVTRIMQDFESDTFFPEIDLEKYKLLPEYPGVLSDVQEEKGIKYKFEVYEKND

KB [12] = test: Growth inhibition of human KB cells by CellTiter Blue fluorescence dye-based assay in presence of adenosine and AICA; format: functional, cell-based
Procedure, shortened: (§3)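 KB cells in complete folate-free RPMI 1640 with 2 nM leucovorin were exposed to a drug concentration range. Co-additions were adenosine (60 μM), thymidine (10 μM), both together, or AICA (320 μM). Cell density was read by CellTiter Blue fluorescence and normalized to drug-free cells. Data are representative of triplicate experiments.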

KB [13] = test: Growth inhibition of human KB cells by CellTiter Blue fluorescence dye-based assay in presence of thymidine; format: functional, cell-based; procedure, shortened: as §3
[14] = Growth inhibition of Chinese hamster D4 cells after 96 hrs by CellTiter-blue assay in presence of folic acid; format: functional, cell-based; conditions: Cricetulus griseus, D4, 96 h
[15] = Growth inhibition of Chinese hamster D4 cells after 96 hrs by CellTiter-blue assay; format: functional, cell-based; conditions: Cricetulus griseus, D4, 96 h
[16] = biological target: T2, Trifunctional purine biosynthetic protein adenosine-3 (Homo sapiens, UniProt P22102); test: In situ inhibition of GRAFTase in human KB cells assessed as incorporation of [14C]-glycine into [14C]-formyl GAR preincubated for 30 mins followed by [14C]-glycine addition measured after 15 hrs
T2 sequence (P22102 whole entry): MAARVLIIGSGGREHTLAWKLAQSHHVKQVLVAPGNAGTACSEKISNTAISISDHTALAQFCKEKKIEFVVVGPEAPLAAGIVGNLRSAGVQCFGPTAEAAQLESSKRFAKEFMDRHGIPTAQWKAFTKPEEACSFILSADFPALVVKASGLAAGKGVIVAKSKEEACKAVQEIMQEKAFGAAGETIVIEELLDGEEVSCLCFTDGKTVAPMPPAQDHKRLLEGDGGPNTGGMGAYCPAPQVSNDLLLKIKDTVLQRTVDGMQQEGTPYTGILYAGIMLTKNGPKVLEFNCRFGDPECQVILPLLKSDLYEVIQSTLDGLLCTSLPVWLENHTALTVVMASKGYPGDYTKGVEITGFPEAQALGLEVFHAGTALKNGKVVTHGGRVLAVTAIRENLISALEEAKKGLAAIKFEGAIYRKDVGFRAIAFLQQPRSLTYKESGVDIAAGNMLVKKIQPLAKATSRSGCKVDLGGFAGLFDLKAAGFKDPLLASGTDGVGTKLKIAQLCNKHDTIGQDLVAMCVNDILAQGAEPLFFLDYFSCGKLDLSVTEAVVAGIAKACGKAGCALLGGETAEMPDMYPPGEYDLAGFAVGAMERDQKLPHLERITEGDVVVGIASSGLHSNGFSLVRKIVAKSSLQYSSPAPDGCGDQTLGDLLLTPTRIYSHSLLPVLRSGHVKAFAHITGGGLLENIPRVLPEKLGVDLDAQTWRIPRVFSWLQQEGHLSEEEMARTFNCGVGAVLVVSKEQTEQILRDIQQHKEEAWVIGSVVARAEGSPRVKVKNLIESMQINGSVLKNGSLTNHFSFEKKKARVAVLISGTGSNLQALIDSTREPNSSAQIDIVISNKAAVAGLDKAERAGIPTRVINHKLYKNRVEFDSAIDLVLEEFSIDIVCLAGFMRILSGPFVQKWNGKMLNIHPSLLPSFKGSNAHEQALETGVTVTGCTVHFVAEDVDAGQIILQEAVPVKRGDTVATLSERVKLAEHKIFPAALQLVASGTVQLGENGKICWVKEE

SMILES | IC50 (KB [1]) [nM] | IC50 (KB [2]) [nM] | IC50 [3] [nM] | IC50 (R2) [nM] | IC50 [4] [nM] | IC50 [5] [nM] | IC50 [6] [nM] | IC50 [7] [nM] | inhibition [8] | inhibition [9] | inhibition [10] | inhibition [11] | growth inhibition (GI) (KB [12]) | growth inhibition (GI) (KB [13]) | IC50 [14] [nM] | IC50 [15] [nM] | IC50 [16] [nM]
C#CCC(Cc1cnc2nc(N)nc(N)c2n1)c1ccc(C(=O)N[C@@H](CCC(=O)O)C(=O)O)cc1 (mixture of isomers) [PRALATREXATE] | 1.94 | 0.47 | > 1000 | 57 | > 1000 | 168 | 819 | 0.69 |  |  |  |  |  |  |  |  | 
Nc1nc(=O)c2nc(CNc3ccc(C(=O)N[C@@H](CCC(=O)O)C(=O)O)cc3)cnc2[nH]1 |  |  |  |  |  |  |  |  | Active | Active |  |  |  |  |  |  | 
Nc1nc2[nH]c(CCCc3ccc(C(=O)N[C@@H](CCC(=O)O)C(=O)O)cc3)cc2c(=O)[nH]1 |  |  | > 1000 |  |  |  |  |  |  |  |  |  |  |  |  |  | 
CN(Cc1cnc2nc(N)nc(N)c2n1)c1ccc(C(=O)N[C@@H](CCC(=O)O)C(=O)O)cc1 [METHOTREXATE] |  |  | > 1000 |  |  |  |  |  |  |  |  |  |  |  |  |  | 
Nc1nc2[nH]c(CCCCCCCCC(=O)N[C@@H](CCC(=O)O)C(=O)O)cc2c(=O)[nH]1 | > 1000 | 1.48 | > 1000 | > 1000 | > 10000 | 12.3 | > 1000 | > 1000 | Active | Active | inactive | inactive | inactive | Active | > 1000 | 3.99 | 9.62
Nc1nc2[nH]c(CCCCCCC(=O)O)cc2c(=O)[nH]1 | > 1000 | > 1000 | > 1000 | > 1000 | > 1000 | > 1000 | > 1000 | > 1000 |  |  |  |  |  |  | > 1000 | > 1000 | 
Nc1nc2[nH]c(CCCCCCCCC(=O)O)cc2c(=O)[nH]1 | > 1000 | > 1000 | > 1000 | > 1000 | > 100 | > 10000 | > 1000 | > 1000 | inactive | Active |  |  |  |  | > 1000 | > 1000 | 
Nc1nc2c(c(=O)[nH]1)C[C@@H](CCc1ccc(C(=O)N[C@@H](CCC(=O)O)C(=O)O)cc1)CN2 [LOMETREXOL] |  |  | > 1000 |  |  |  |  |  |  |  |  |  |  |  |  |  | 
Nc1nc2[nH]c(CCCCCCC(=O)N[C@@H](CCC(=O)O)C(=O)O)cc2c(=O)[nH]1 | > 1000 | 7.9 | > 1000 | > 1000 | > 1000 | 47.1 | > 1000 | > 1000 | Active | Active | inactive | inactive | inactive | Active | > 1000 | 10.6 | 2.89
Cc1nc(=O)c2cc(CN(C)c3ccc(C(=O)N[C@@H](CCC(=O)O)C(=O)O)s3)ccc2[nH]1 [RALTITREXED] |  |  | > 1000 |  |  |  |  |  |  |  |  |  |  |  |  |  | 
Nc1nc2[nH]c(CCCCCCCC(=O)O)cc2c(=O)[nH]1 | > 1000 | > 1000 | > 1000 | > 1000 | > 1000 | > 1000 | > 1000 | > 1000 |  |  |  |  |  |  | > 1000 | > 1000 | 
Nc1nc2[nH]c(CCCCc3ccc(C(=O)N[C@@H](CCC(=O)O)C(=O)O)cc3)cc2c(=O)[nH]1 |  |  | > 1000 |  |  |  |  |  |  |  |  |  |  |  |  |  | 
Nc1nc2[nH]c(CCCCCCCC(=O)N[C@@H](CCC(=O)O)C(=O)O)cc2c(=O)[nH]1 | > 1000 | 1.1 | > 1000 | > 1000 | > 1000 | 8.54 | > 1000 | > 1000 | Active | Active | inactive | inactive | inactive | Active | > 1000 | 0.87 | 5.49
Nc1nc2[nH]c(CCCCCc3ccc(C(=O)N[C@@H](CCC(=O)O)C(=O)O)cc3)cc2c(=O)[nH]1 |  |  | > 1000 | > 1000 |  |  |  |  |  |  |  |  |  |  |  |  | 
Nc1nc2[nH]c(CCCCCC(=O)N[C@@H](CCC(=O)O)C(=O)O)cc2c(=O)[nH]1 | > 10000 | 200 | > 1000 | > 1000 | > 1000 | > 1000 | > 1000 | > 1000 | Active | Active |  |  |  |  | > 1000 | 214 | 
Nc1nc2[nH]c(CCCCCCc3ccc(C(=O)N[C@@H](CCC(=O)O)C(=O)O)cc3)cc2c(=O)[nH]1 |  |  | > 1000 | > 1000 |  |  |  |  |  |  |  |  |  |  |  |  | 
Nc1nc2[nH]c(CCCCCC(=O)O)cc2c(=O)[nH]1 | > 1000 | > 1000 | > 1000 | > 1000 | > 1000 | > 1000 | > 1000 | > 1000 |  |  |  |  |  |  | > 1000 | > 1000 | 
